According to ChEMBL document CHEMBL5055631, “Antitumor properties of novel sesquiterpene lactone analogs as NFκB inhibitors that bind to the IKKβ ubiquitin-like domain (ULD)” (Eur J Med Chem, 2021):

Assays:
Type in all cases: functional
[1] = system: OVCAR-4; assay: Anticancer activity against human OVCAR-4 cells assessed as cell growth inhibition incubated for 48 hrs by SRB method
[2] = system: NCI-H226; assay: Anticancer activity against human NCI-H226 cells assessed as cell growth inhibition incubated for 48 hrs by SRB method
Outline: (§1)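 NCI-60 panel (DTP). Cells in RPMI 1640 with 5% FBS, 2 mM L-glutamine, seeded at 5,000–40,000 per well by doubling time and preincubated 24 h at 37 °C, 5% CO2. Time-zero plates TCA-fixed. DMSO stocks diluted in medium with gentamicin, tested at 100 μM, 10 μM, 1 μM, 0.1 μM and 10 nM for 48 h. Cells fixed with cold TCA, stained with SRB, absorbance read at 515 nm.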

[3] = system: HOP-62; assay: Anticancer activity against human HOP-62 cells assessed as cell growth inhibition incubated for 48 hrs by SRB method; outline: as §1
[4] = system: UACC-62; assay: Anticancer activity against human UACC-62 cells assessed as cell growth inhibition incubated for 48 hrs by SRB method
Outline: (§2)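 NCI-60 panel, SRB assay. Cells grown in RPMI 1640 with 5% FBS and 2 mM L-glutamine, seeded at 5,000–40,000 cells/well depending on doubling time, and preincubated 24 h at 37 °C with 5% CO2. Time-zero plates were TCA-fixed. Compounds came from DMSO stocks and were tested at 100 μM, 10 μM, 1 μM, 0.1 μM and 10 nM for 48 h. Cells were fixed with cold TCA and stained with 0.4% SRB, and the dye was solubilized in 10 mM Tris base with A515 read.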

[5] = system: SW-620; assay: Anticancer activity against human SW-620 cells assessed as cell growth inhibition incubated for 48 hrs by SRB method
[6] = system: EKVX; assay: Anticancer activity against human EKVX cells assessed as cell growth inhibition incubated for 48 hrs by SRB method; outline: as §1
[7] = system: HCC 2998; assay: Anticancer activity against human HCC 2998 cells assessed as cell growth inhibition incubated for 48 hrs by SRB method; outline: as §1
[8] = system: 786-0; assay: Anticancer activity against human 786-0 cells assessed as cell growth inhibition incubated for 48 hrs by SRB method; outline: as §1
[9] = system: HCT-15; assay: Anticancer activity against human HCT-15 cells assessed as cell growth inhibition incubated for 48 hrs by SRB method; outline: as §1
[10] = system: Malme-3M; assay: Anticancer activity against human MALME-3M cells assessed as cell growth inhibition incubated for 48 hrs by SRB method
[11] = system: NCI-H522; assay: Anticancer activity against human NCI-H522 cells assessed as cell growth inhibition incubated for 48 hrs by SRB method
[12] = system: HT-29; assay: Anticancer activity against human HT29 cells assessed as cell growth inhibition incubated for 48 hrs by SRB method; outline: as §1
[13] = system: CCRF-CEM; assay: Anticancer activity against human CCRF-CEM cells assessed as cell growth inhibition incubated for 48 hrs by sulforhodamine B assay
[14] = system: NCI/ADR-RES; assay: Anticancer activity against human NCI/ADR-RES cells assessed as cell growth inhibition incubated for 48 hrs by SRB method; outline: as §1
[15] = system: K562; assay: Anticancer activity against human K562 cells assessed as cell growth inhibition incubated for 48 hrs by SRB method
[16] = system: RPMI-8226; assay: Anticancer activity against human RPMI-8226 cells assessed as cell growth inhibition incubated for 48 hrs by SRB method
[17] = system: SF-539; assay: Anticancer activity against human SF-539 cells assessed as cell growth inhibition incubated for 48 hrs by SRB method
[18] = system: TK-10; assay: Anticancer activity against human TK-10 cells assessed as cell growth inhibition incubated for 48 hrs by SRB method; outline: as §2
[19] = system: SF-268; assay: Anticancer activity against human SF-268 cells assessed as cell growth inhibition incubated for 48 hrs by SRB method; outline: as §1
[20] = system: IGROV-1; assay: Anticancer activity against human IGROV-1 cells assessed as cell growth inhibition incubated for 48 hrs by SRB method; outline: as §1
[21] = system: RXF 393; assay: Anticancer activity against human RXF 393 cells assessed as cell growth inhibition incubated for 48 hrs by SRB method; outline: as §1
[22] = system: M14; assay: Anticancer activity against human M14 cells assessed as cell growth inhibition incubated for 48 hrs by SRB method; outline: as §1
[23] = system: KM12; assay: Anticancer activity against human KM12 cells assessed as cell growth inhibition incubated for 48 hrs by SRB method; outline: as §1
[24] = Anticancer activity against human HS 578T cells assessed as cell growth inhibition incubated for 48 hrs by SRB method
[25] = system: HOP-92; assay: Anticancer activity against human HOP-92 cells assessed as cell growth inhibition incubated for 48 hrs by SRB method
[26] = system: MDA-MB-231; assay: Anticancer activity against human MDA-MB-231 cells assessed as cell growth inhibition incubated for 48 hrs by SRB method; outline: as §1
[27] = system: SNB-19; assay: Anticancer activity against human SNB-19 cells assessed as cell growth inhibition incubated for 48 hrs by SRB method; outline: as §1
[28] = system: NCI-H23; assay: Anticancer activity against human NCI-H23 cells assessed as cell growth inhibition incubated for 48 hrs by SRB method; outline: as §1
[29] = system: CAKI-1; assay: Anticancer activity against human CAKI-1 cells assessed as cell growth inhibition incubated for 48 hrs by SRB method; outline: as §1
[30] = system: A549; assay: Anticancer activity against human A549 cells assessed as cell growth inhibition incubated for 48 hrs by SRB method; outline: as §1
[31] = system: OVCAR-5; assay: Anticancer activity against human OVCAR-5 cells assessed as cell growth inhibition incubated for 48 hrs by SRB method
[32] = system: OVCAR-8; assay: Anticancer activity against human OVCAR-8 cells assessed as cell growth inhibition incubated for 48 hrs by SRB method; outline: as §1
[33] = system: BT-549; assay: Anticancer activity against human BT-549 cells assessed as cell growth inhibition incubated for 48 hrs by SRB method; outline: as §1
[34] = system: MCF7; assay: Anticancer activity against human MCF7 cells assessed as cell growth inhibition incubated for 48 hrs by SRB method; outline: as §1
[35] = system: U-251; assay: Anticancer activity against human U-251 cells assessed as cell growth inhibition incubated for 48 hrs by SRB method; outline: as §2
[36] = system: MDA-MB-468; assay: Anticancer activity against human MDA-MB-468 cells assessed as cell growth inhibition incubated for 48 hrs by SRB method; outline: as §1
[37] = system: LOX IMVI; assay: Anticancer activity against human LOX IMVI cells assessed as cell growth inhibition incubated for 48 hrs by SRB method
[38] = system: SNB-75; assay: Anticancer activity against human SNB-75 cells assessed as cell growth inhibition incubated for 48 hrs by SRB method
[39] = system: UO-31; assay: Anticancer activity against human UO-31 cells assessed as cell growth inhibition incubated for 48 hrs by SRB method
Outline: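 NCI-60 panel, SRB assay. Time-zero plates were TCA-fixed. Compounds came from DMSO stocks and were tested at 100 μM, 10 μM, 1 μM, 0.1 μM and 10 nM for 48 h. Cells were fixed with cold TCA and stained with 0.4% SRB, and the dye was solubilized in 10 mM Tris base with A515 read.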

[40] = system: A498; assay: Anticancer activity against human A498 cells assessed as cell growth inhibition incubated for 48 hrs by SRB method; outline: as §1
[41] = system: HCT-116; assay: Anticancer activity against human HCT-116 cells assessed as cell growth inhibition incubated for 48 hrs by SRB method; outline: as §1

## C=C1C(=O)O[C@H]2[C@H]1CC/C(COC(=O)NCc1ccc(OC)cc1)=C\CC[C@@]1(C)O[C@@H]21
[1]
  GI50: 290 nM
[2]
  GI50: 480 nM
[3]
  GI50: 4810 nM
[4]
  GI50: 2860 nM
[5]
  GI50: 220 nM
[6]
  GI50: 1290 nM
[7]
  GI50: 510 nM
[8]
  GI50: 490 nM
[9]
  GI50: 240 nM
[10]
  GI50: 200 nM
[11]
  GI50: 170 nM
[12]
  GI50: 260 nM
[13]
  GI50: 260 nM
[14]
  GI50: 1460 nM
[15]
  GI50: 370 nM
[16]
  GI50: 260 nM
[17]
  GI50: 320 nM
[18]
  GI50: 310 nM
[19]
  GI50: 750 nM
[20]
  GI50: 320 nM
[21]
  GI50: 270 nM
[22]
  GI50: 190 nM
[23]
  GI50: 2350 nM
[24]
  GI50: 270 nM
[25]
  GI50: 240 nM
[26]
  GI50: 370 nM
[27]
  GI50: 700 nM
[28]
  GI50: 550 nM
[29]
  GI50: 720 nM
[30]
  GI50: 2430 nM
[31]
  GI50: 280 nM
[32]
  GI50: 490 nM
[33]
  GI50: 620 nM
[34]
  GI50: 1870 nM
[35]
  GI50: 960 nM
[36]
  GI50: 240 nM
[37]
  GI50: 270 nM
[38]
  GI50: 740 nM
[39]
  GI50: 190 nM
[40]
  GI50: 1790 nM
[41]
  GI50: 190 nM

## C=C1C(=O)O[C@H]2[C@H]1CC/C(COC(=O)NCc1cc(OC)cc(OC)c1)=C\CC[C@@]1(C)O[C@@H]21
[1]
  GI50: 2120 nM
[2]
  GI50: 2020 nM
[3]
  GI50: 3060 nM
[4]
  GI50: 1200 nM
[5]
  GI50: 1120 nM
[6]
  GI50: 2060 nM
[7]
  GI50: 1940 nM
[8]
  GI50: 1600 nM
[9]
  GI50: 770 nM
[10]
  GI50: 1860 nM
[11]
  GI50: 340 nM
[12]
  GI50: 1200 nM
[13]
  GI50: 470 nM
[14]
  GI50: 1820 nM
[15]
  GI50: 1570 nM
[16]
  GI50: 1800 nM
[17]
  GI50: 1540 nM
[18]
  GI50: 1590 nM
[19]
  GI50: 2460 nM
[20]
  GI50: 1540 nM
[21]
  GI50: 1290 nM
[22]
  GI50: 1640 nM
[23]
  GI50: 2800 nM
[24]
  GI50: 580 nM
[25]
  GI50: 1420 nM
[26]
  GI50: 720 nM
[27]
  GI50: 5320 nM
[28]
  GI50: 1840 nM
[29]
  GI50: 2110 nM
[30]
  GI50: 2580 nM
[31]
  GI50: 1010 nM
[32]
  GI50: 1700 nM
[33]
  GI50: 1610 nM
[34]
  GI50: 2720 nM
[35]
  GI50: 3160 nM
[36]
  GI50: 580 nM
[37]
  GI50: 540 nM
[38]
  GI50: 1990 nM
[39]
  GI50: 680 nM
[40]
  GI50: 2980 nM
[41]
  GI50: 770 nM

## C=C1C(=O)O[C@H]2[C@H]1CC/C(COC(=O)NCCc1ccc(OC)cc1)=C\CC[C@@]1(C)O[C@@H]21
[1]
  GI50: 2610 nM
[2]
  GI50: 4110 nM
[3]
  GI50: 12200 nM
[4]
  GI50: 1710 nM
[5]
  GI50: 2510 nM
[6]
  GI50: 7450 nM
[7]
  GI50: 2480 nM
[8]
  GI50: 2770 nM
[9]
  GI50: 1740 nM
[10]
  GI50: 2440 nM
[11]
  GI50: 1820 nM
[12]
  GI50: 2150 nM
[13]
  GI50: 1980 nM
[14]
  GI50: 2650 nM
[15]
  GI50: 3080 nM
[16]
  GI50: 2850 nM
[17]
  GI50: 1790 nM
[18]
  GI50: 2520 nM
[19]
  GI50: 10600 nM
[20]
  GI50: 2490 nM
[21]
  GI50: 1720 nM
[22]
  GI50: 1980 nM
[23]
  GI50: 8360 nM
[24]
  GI50: 1890 nM
[25]
  GI50: 1990 nM
[26]
  GI50: 1920 nM
[27]
  GI50: 8650 nM
[28]
  GI50: 4340 nM
[29]
  GI50: 4520 nM
[30]
  GI50: 13200 nM
[31]
  GI50: 2190 nM
[32]
  GI50: 3410 nM
[33]
  GI50: 2020 nM
[34]
  GI50: 8080 nM
[35]
  GI50: 11100 nM
[36]
  GI50: 1550 nM
[37]
  GI50: 1380 nM
[38]
  GI50: 4090 nM
[39]
  GI50: 1550 nM
[40]
  GI50: 10000 nM
[41]
  GI50: 1340 nM
